Measurements collected from several papers.
Protocols differ between the studies behind these lines.
Medium: plasma

SMILES | test system | conditions | quantity | value
CCOC(=O)[C@@]12C[C@@H]1[C@@H](n1ccc3c(NC)nc(C#Cc4ccc(Cl)s4)nc31)[C@H](O)[C@@H]2O | male Sprague-Dawley rat | oral, 1 mg/kg | AUC(0-inf) | 38.2 ng·h/mL
Cl.Clc1ccc2c(c1)nc(N1CCNCC1)n2Cc1ccccc1 | rat | oral, 5 mg/kg | AUC | 1.5 µM·h
COc1cc2c3c(n(CCCN4CCOCC4)c(=O)c2cc1OC)-c1cc2c(cc1C3=O)OCO2 | female Fischer 344 rat | intravenous, 24 mg/m², single dose | AUC(0-inf) | 806 ng·h/mL
C=CC(=O)N1CC2CC(n3nc(-c4ccc(C(=O)Nc5ccccn5)cc4)c4c(N)ncnc43)CC2C1 (centres unmarked) | male Wistar rat | oral, 3 mg/kg | AUC(0-t) | 908 ng·h/mL
Cc1noc(-c2cc3cc(-c4nc(C(=O)NCc5ccncc5)[nH]c4C)ccc3[nH]2)n1 | Sprague-Dawley rat | oral, 10 mg/kg | AUC | 11.1 µM·h
O=C1N(Cc2ccccc2Cl)c2ccccc2C12NN=C(c1ccccc1)S2 (centres unmarked) | Sprague-Dawley rat | oral, 40 mg/kg | AUC | 2820 ng·h/mL
N#Cc1[nH]nnc1-c1cccc(-c2cc(F)cc(C(F)(F)F)c2)c1 | male Sprague-Dawley rat | oral, 10 mg/kg | AUC | 68200 ng·h/mL
N#Cc1ccc(Nc2nc(N)cc(Oc3c(F)cc(-c4ccc(C#N)cc4)cc3F)n2)cc1 | Sprague-Dawley rat | intravenous, 1 mg/kg | AUC | 308 ng·h/mL
CCc1cc(C(=O)NC)c2nccc(N3CCc4c(cc(Cn5ccnc5)cc4-c4cn(C)nc4C(F)(F)F)C3=O)c2c1 | male Sprague-Dawley rat | intravenous, 3 mg/kg | AUC(0-inf) | 1280 ng·h/mL
N#Cc1[nH]nnc1-c1csc(-c2ccc(Cl)cc2)n1 | male Sprague-Dawley rat | oral, 10 mg/kg | AUC | 18300 ng·h/mL
CCNC(=O)c1nc(-c2ccc3[nH]c(-c4nc(C)no4)cc3c2)c(C)[nH]1 | Sprague-Dawley rat | oral, 10 mg/kg | AUC | 10.3 µM·h
